Consider 9 compounds from PMC3186881 (Chemico-biological interactions, 2011).

Structures are written as SMILES. Peptide text beside a SMILES is read from it. * marks the point of attachment. Cbz = O=C(OCc1ccccc1)*; CH2F = FC*

For orientation: inhibition means the relative decrease from the control value, in per cent.

Data set [1] addresses chymotrypsin-like (CT-L) activity of the proteasome (Homo sapiens, UniProt P28074). Put plainly: Chymotrypsin-like proteasome activity in treated Jurkat cells. Format: cell-based. The note with it: for CT-L activity over time (recovery or sustained inhibition): 1 h to 16 h.
The target in data set [2] is caspase-like (C-L) activity of the proteasome (Homo sapiens, UniProt P28072). The experiment in a line: Caspase-like proteasome activity in treated Jurkat cells. Format: cell-based. The note with it: for inhibition of C-L activity: Jurkat cells, equipotent concentrations (4.5 μM NPI-2078, 1 μM NPI-2104, 25 nM marizomib). The procedure, abridged:
(§1)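 Jurkat cells dosed 1 h or 12 h at equipotent concentrations chosen from 24 h DNA-fragmentation dose-response. Caspase-like activity read as z-LLE-amc hydrolysis; trypsin-like as […] hydrolysis. Fluorescence at ex 380/em 460 nm (RFU), normalized to DMSO-treated cells as 100%. Mean ± SD of three independent experiments; two-way ANOVA with Bonferroni post-test.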

The next data set deals with caspase-8. Put plainly: Caspase-8 activation by western blot. Format: cell-based. The note with it: Jurkat cells, 6 h. The procedure, abridged: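 Jurkat cells treated 6 h at 100 nM. Lysates from 5x10^6 cells; 50 μg protein run on SDS-PAGE, transferred to nitrocellulose, probed with caspase-8 antibody (1:500) detecting pro- and cleaved forms, then secondary (1:5000). Antibodies in 5% milk/TBS, 0.005% Tween; ECL detection. Densitometry given as cleaved:pro-caspase-8 ratio.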
A general note: In western blotting, separated proteins are transferred to a membrane and probed.

The subject of a further data set is PARP. Put plainly: PARP cleavage by western blot. The note with it: Jurkat cells, 100 nM, 16 h. Format: cell-based. An outline of the steps: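 Jurkat cells exposed to 100 nM for 16 h. Lysates from 5x10^6 cells; 50 μg protein by SDS-PAGE, nitrocellulose transfer, PARP antibody 1:2000, secondary 1:5000, diluted in 5% milk/TBS with 0.005% Tween; ECL detection. Cleaved PARP band quantified by densitometry, normalized to actin.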

Data set [3] relates to Jurkat cells. The experiment in a line: Nuclear morphology by Hoechst staining. The note with it: 100 nM, 24 h. Format: cell-based. An outline of the steps:
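Jurkat cells exposed 24 h at 100 nM; 10,000 cells stained with 5 μM Hoechst 33342 for 20 min, cytocentrifuged onto slides and examined by fluorescence microscopy for nuclear shrinkage and fragmentation.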

The test system of data set [4] is Jurkat cells. The experiment in a line: Cell size by forward scatter versus side scatter. Format: cell-based. The note with it: 100 nM, 24 h. The procedure, abridged: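 Jurkat cells treated 24 h, then analysed by flow cytometry. Cell size judged on forward- versus side-scatter plots, with a gate set on the DMSO control population to detect size shifts after treatment.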

In data set [5] the test system is β5 protein (chymotryptic-like subunit of the proteasome). The experiment in a line: β5 subunit protein level by western blot. The note with it: Jurkat cells, 100 nM, 1, 6 and 12 h. It is filed as cell-based.
A further data set relates to proteasomal activities. The note with it: leukemia cells; cited from earlier work.
Data set [6] deals with Jurkat cells. Put plainly: Cell viability by trypan blue exclusion. It is filed as cell-based. The note with it: for cell viability (trypan blue exclusion): 100 nM.
Data set [7] relates to Jurkat cells. Put plainly: DNA fragmentation. Format: cell-based. The note with it: 24 h.
Data set [8] concerns Jurkat cells. The experiment in a line: Intracellular superoxide levels. Format: cell-based. The note with it: 100 nM; for increase of intracellular superoxide compared to diluent: 16 h; for ROS levels (superoxide and hydrogen peroxide): time course. The procedure, abridged: (§2)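 Jurkat cells treated at 100 nM over a time course up to 16 h. Stained 30 min in the dark with dihydroethidine (superoxide, FL-3) or CM-H2DCF-DA (hydrogen peroxide, FL-1); flow cytometry, mean fluorescence reported. Compared with DMSO-treated cells by ANOVA and Bonferroni post-test.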

The test system of data set [9] is Jurkat cells. The experiment in a line: Intracellular hydrogen peroxide levels. The note with it: 100 nM, time course. Format: cell-based. The procedure, abridged: as §2
Data set [10] has as its target trypsin-like (T-L) activity of the proteasome (Homo sapiens, UniProt Q99436). Put plainly: Trypsin-like proteasome activity in treated Jurkat cells. It is filed as cell-based. The procedure, abridged:
as §1

[11] abbreviates: equipotent concentrations (4.5 μM NPI-2078, 1 μM NPI-2104, 25 nM marizomib), 12 h.
Where [12] appears, read: equipotent concentrations (4.5 μM NPI-2078, 1 μM NPI-2104, 25 nM marizomib).
[13] abbreviates: equipotent concentrations (4.5 μM NPI-2078, 1 μM NPI-2104, 25 nM marizomib), 1 h.

Consider `C[C@@]12OC(=O)[C@]1([C@@H](O)[C@@H]1C=CCCC1)NC(=O)[C@@H]2CCCl` [marizomib, Marizomib, reference compound], for which the “inhibition of CT-L activity” value in data set [1] (setting [11]) is on record as “sustained”. In addition, in [2] (12 h), the “inhibition of C-L activity” value is on record as “sustained”. In addition, the inhibition at 0.025 µM in data set [2] (Jurkat, read-out: inhibition of C-L activity) worked out at 88%. The “caspase-8 activation (cleavage of pro-caspase-8)” value (“caspase-8 activation” below) with caspase-8 (setting [12]) is on record as “caspase-8 activation occurred”. In addition, the PARP cleavage entry in the data set with PARP is reported as “PARP cleavage occurred”. Also, in the data set on Jurkat cells [3], the “nuclear morphology (Hoechst staining)” value was “shrinkage and fragmentation of the DNA”. For the same compound, the “change in cell size compared to control population” value in the data set on Jurkat cells [4] is reported as “altered cell size”. Further, the “level of β5 protein” value in [5] is “Neither inhibitor decreased levels of β5 protein”. Also, the “profile of inhibition of proteasome activities” value in the data set with proteasomal activities is “blocking the CT-L and C-L activities potently, while T-L activity is inhibited to a lesser extent”.
`CC12OC(=O)C1(C(O)C1CCCCC1)NC(=O)C2CCCl` (stereo not drawn) [NPI-2056]: the “CT-L activity over time (recovery or sustained inhibition)” value in [1] (100 nM) is “partial recovery”. The “cell viability (trypan blue exclusion)” value with Jurkat cells [6] (24 h) is “more viable cells”. The DNA fragmentation result in the data set on Jurkat cells [7] (100 nM) is “less DNA fragmentation”. The “increase of intracellular superoxide compared to diluent” value (“increase of intracellular superoxide” below) in the data set on Jurkat cells [8] is “over 7 fold”. Besides, the “hydrogen peroxide levels compared to diluent” value in the data set with Jurkat cells [9] was “steadily increased”.
In the case of `CC[C@H](C)[C@H](NC(=O)OCc1ccccc1)C(=O)N[C@@H](CCC(=O)OC)C(=O)N[C@H](C(=O)N[C@@H](CC(=O)OC)C(=O)CF)[C@@H](C)O` [z-IETD-fmk] (Cbz-IE(OMe)TD(OMe)-CH2F), in the data set with Jurkat cells [7] (25 μM z-IETD-fmk 30 min before 100 nM analogs), the “effect of caspase-8 inhibitor pretreatment on analog-induced DNA fragmentation” value is recorded as “prevented”.
For the compound `CC12OC(=O)C1(C(O)C1C=CCCC1)NC(=O)C2CCBr` (stereo not drawn) [NPI-2053], the “increase of intracellular superoxide” value in the data set on Jurkat cells [8] is “over 7 fold”. Besides, the “hydrogen peroxide levels compared to diluent” value in the data set with Jurkat cells [9] was “steadily increased”.
For the compound `CC12OC(=O)C1(C(O)C1C=CCCC1)NC(=O)C2CCSC#N` (stereo not drawn) [NPI-2104], the “inhibition of CT-L activity” value in data set [1] (100 nM, 1 h) was “about 90%”; in data set [1] (setting [11]), 70%. Further, in data set [1] (100 nM), the “CT-L activity over time (recovery or sustained inhibition)” value was “recovered”. The “CT-L activity, % of control” value in [1] (100 nM, 12 h) is 64.5%; in data set [1] (equipotent concentration (1 μM NPI-2104), 12 h), 28.6%; in data set [1] (setting [13]), 10%. In addition, the “inhibition of C-L activity” value in data set [2] (1 h) was not below 95%; in data set [2] (12 h), more than 65%. The “inhibition of T-L activity” value in data set [10] (equipotent concentrations (1 μM NPI-2104, 25 nM marizomib), 1 h) is recorded as 11%; in [10] (setting [11]), more than 30%. Besides, the “cell viability (trypan blue exclusion)” value in the data set on Jurkat cells [6] (24 h) is reported as “did not affect viability”. Further, the figures for the “caspase-8 activation” value with caspase-8 (100 nM) and with caspase-8 (setting [12]) were “weakly activated” and “caspase-8 activation occurred”, respectively. In addition, in the data set with Jurkat cells [8], the “ROS levels (superoxide and hydrogen peroxide)” value is given as “weak”.
For the compound `Cc1ccc(S(=O)(=O)OCCC2C(=O)NC3(C(O)C4C=CCCC4)C(=O)OC23C)cc1` (stereo not drawn) [NPI-2151], the “increase of intracellular superoxide” value in the data set with Jurkat cells [8] is reported as “over 7 fold”. In addition, in the data set on Jurkat cells [9], the “hydrogen peroxide levels compared to diluent” value is listed as “steadily increased”.
Take `CC12OC(=O)C1(C(O)C1C=CCCC1)NC(=O)C2CCN=[N+]=[N-]` (stereo not drawn) [NPI-2078]: in [1] (setting [13]), the “CT-L activity, % of control” value stood at 10%. The “inhibition of CT-L activity” value in data set [1] (setting [11]) was 70%. The “inhibition of C-L activity” value in data set [2] (1 h) was not below 95%; in data set [2] (12 h), more than 65%. The “inhibition of T-L activity” value in [10] (setting [11]) is reported as approximately 5%. In the data set with Jurkat cells [6] (24 h), the “cell viability (trypan blue exclusion)” value is “did not affect viability”. For the same compound, in the data set on caspase-8 (setting [12]), the “caspase-8 activation” value is “caspase-8 activation occurred”. Also, in the data set on Jurkat cells [8], the “ROS levels (superoxide and hydrogen peroxide)” value was “weak”. The “change in cell size compared to control population” value in the data set on Jurkat cells [4] was “did not show a large change in cell size”. Also, the “level of β5 protein” value in data set [5] is “Neither inhibitor decreased levels of β5 protein”.
With `CC12OC(=O)C1(C(O)C1C=CCCC1)NC(=O)C2CCI` (stereo not drawn) [NPI-2070], the “increase of intracellular superoxide” value in the data set on Jurkat cells [8] is given as “over 7 fold”. For the same compound, in the data set with Jurkat cells [9], the “hydrogen peroxide levels compared to diluent” value was “steadily increased”.
For the compound `CC(=O)N[C@@H](CS)C(=O)O` [NAC, N-acetyl cysteine, reference compound], the “toxicity as single agent” value in the data set on Jurkat cells [6] (24 mM) is “did not have toxic effects”. The “effect of antioxidant pretreatment on viability loss by LG analogs” value in the data set on Jurkat cells [6] (24 mM NAC before 100 nM analogs, 24 h) is listed as “offered protection”. In addition, in the data set with Jurkat cells [7] (24 mM NAC before 100 nM analogs), the “effect of antioxidant pretreatment on DNA fragmentation induced by LG analogs” value is on record as “attenuated”.
